# Assay results gathered from unrelated publications.
# Lines come from different studies, so protocols differ.
# Target: Serine/threonine-protein kinase Nek7 (NEK7, Homo sapiens, UniProt Q8TDX7)
SMILES,effect on,technique,tested at,remaining binding
N[C@H]1CCN(c2nccc(-c3cnn4ncccc34)n2)C1,binding,,1 µM,100%
O=C(NCCCN1CCOCC1)c1ccc(Nc2nccc(-c3cc4ccccc4s3)n2)cc1,binding,competition with immobilised ligand,1 µM,52%
Cc1cnn2ncc(-c3ccnc(N(C)C)n3)c2c1,binding,,1 µM,100%
COc1cc(Nc2nccc(-c3cnn4nc(OC)ccc34)n2)cc(C(F)(F)F)c1,binding,competition with immobilised ligand,1 µM,40%
O=C(Nc1cccnn1)N1CCC(=Cc2cccc(Oc3ccc(C(F)(F)F)cn3)c2)CC1,cell-free assay,competition with immobilised ligand,1 µM,100%
O=C(NCCCN1CCOCC1)c1ccc(Nc2ncc(Cl)c(-c3ccc(Cl)s3)n2)cc1,binding,competition with immobilised ligand,1 µM,1.2%
CC(=O)Nc1c(C(C)=O)c(=O)n(C)c2nc(-c3ccc(Cl)cc3Cl)c(-c3ccc(Cl)cc3)cc12,cell-free assay,competition with immobilised ligand,1 µM,100%
CCN1CCN(Cc2ccc(C(=O)Nc3ccc(C)c(Oc4ccc5c(c4)CC(=O)N5)c3)cc2C(F)(F)F)CC1,binding,competition with immobilised ligand,1 µM,100%
C[C@@H](c1ccc(-n2cnc3c(N)ncnc32)cc1)N1CCc2nn(C)c(Cc3ccccc3)c2C1=O,binding,competition with immobilised ligand,0.1 µM,94%
COc1cnc(Nc2cccc(S(N)(=O)=O)c2)nc1N1CCN(c2ccccc2)C(=O)C1,binding,competition with immobilised ligand,1 µM,91%
O=C(Nc1c[nH]nc1C(=O)NC1CCNCC1)c1cc(F)cc(F)c1,binding,competition with immobilised ligand,1 µM,100%
O=C(N1CCS(=O)(=O)CC1)N1C[C@H](c2ccc(OC(F)(F)F)cc2)C[C@H](c2nc(C3CC3)no2)C1,cell-free assay,competition with immobilised ligand,1 µM,100%
Nc1ncc2c(n1)-c1c([nH]c3ccc(C#CC4CC4)cc13)CCCC2,binding,competition with immobilised ligand,1 µM,88%
COc1cccc(CNC(=O)c2nc3scc(COCc4ccc(C(=O)O)cc4)c3c(=O)[nH]2)c1,cell-free assay,competition with immobilised ligand,1 µM,100%
c1cnn2ncc(-c3ccnc(N4CCC45COC5)n3)c2c1,binding,,1 µM,86%
COc1cc(-c2cn(C3CCc4ccccc4N(CC(F)(F)F)C3=O)nn2)ccc1-n1ccc(C)n1 (stereo not drawn),cell-free assay,competition with immobilised ligand,1 µM,100%
C[C@H]1CCN(c2nccc(-c3cnn4ncccc34)n2)C1,binding,,1 µM,100%
CC(C)CC(=O)N1CCc2nc(-c3ccc(Br)cc3)nc(N(C)Cc3ccccc3)c2C1,cell-free assay,competition with immobilised ligand,0.1 µM,100%
CN(CCCC(F)(F)F)c1nccc(-c2cnn3ncccc23)n1,binding,,1 µM,100%
Cc1cnc(Nc2ccc(C(=O)N3CCC(N4CCCC4)CC3)cc2)nc1-c1cc2ccccc2s1,binding,competition with immobilised ligand,1 µM,0.7%
CC1CCCN1c1nccc(-c2cnn3ncccc23)n1 (stereo not drawn),binding,,1 µM,100%
CNC(=O)[C@@H]1CC[C@@H](n2c(-c3ccc4cnccc4c3)nc3ccc(C(=O)NCc4cccc(C(N)=O)c4)cc32)C1,binding,competition with immobilised ligand,1 µM,92%
COc1ccnn2ncc(-c3ccnc(N(C)C)n3)c12,binding,,1 µM,100%
CCC(=O)N[C@H]1CC[C@@H](C(=O)N(C)c2ccc(-c3nc4ccccc4o3)cc2)C1,cell-free assay,competition with immobilised ligand,1 µM,98%
